{"data": "Assay results from different studies", "target": "Serine/threonine-protein kinase 24 (STK24, Homo sapiens, UniProt Q9Y6E0)", "note": "Protocols differ between the studies behind these lines."}
{"SMILES": "Cc1ccc(NC(=O)c2ccc(C)c(C(F)(F)F)c2)cc1C#Cc1nn(C2CCC(O)CC2)c2ncnc(N)c12 (stereo not drawn)", "assay": "cell-free assay", "setting": "10 µM", "quantity": "remaining signal", "result": "114%"}
{"SMILES": "CCCCNc1ncc2c(-c3ccc(F)cc3)nn(C[C@H]3CC[C@H](N)CC3)c2n1", "assay": "target engagement in cells, inhibitor, chemoproteomics", "setting": "20 mM", "quantity": "inhibition", "result": "8.3%"}
{"SMILES": "N#CCCc1ccc2c(c1)-c1[nH]c3ccc([N+](=O)[O-])cc3c1CC(=O)N2", "assay": "cell-free assay", "setting": "0.5 µM", "quantity": "remaining signal", "result": "57.7%"}
{"SMILES": "Cn1c2c(Cl)c(Cl)ccc2c2cc[nH]c(=O)c21", "assay": "thermal stability, DSF", "setting": "10 µM", "quantity": "ΔTm", "result": "1.3 °C"}
{"SMILES": "CCN1CCN(Cc2ccc(NC(=O)c3ccc(C)c(/C=C/c4cnc5[nH]ccc5c4OC)c3)cc2C(F)(F)F)CC1", "assay": "target engagement in cells, inhibitor, chemoproteomics", "test system": "A-375", "setting": "50 nM", "quantity": "inhibition", "result": "-17%"}
{"SMILES": "NS(=O)(=O)c1cc(NC(=O)C2(c3ccccc3Cl)CC2)ccc1Oc1cccc(Cl)c1", "assay": "cell-free assay, competition with immobilised ligand", "setting": "1 µM", "quantity": "remaining binding", "result": "93%"}
{"SMILES": "Cn1cncc1C1=CN(c2ncnc3[nH]cnc23)CCS1", "assay": "enzyme activity, inhibitor, radiometric", "setting": "50 nM", "quantity": "inhibition", "result": "13.2%"}
{"SMILES": "Cc1ccc(C(=O)Nc2ccc(CN3CCN(C)CC3)c(C(F)(F)F)c2)cc1C#Cc1cnc2cccnn12", "assay": "enzyme activity, inhibitor", "setting": "23.5 nM", "quantity": "remaining activity", "result": "88%"}
{"SMILES": "Cn1c2c(Cl)c(Cl)ccc2c2cc(N)[nH]c(=O)c21", "assay": "thermal stability, DSF", "setting": "10 µM", "quantity": "ΔTm", "result": "0.6 °C"}
{"SMILES": "O=C1CCc2cc(Nc3cc(OC4CCOCC4)c([N+](=O)[O-])cc3Cl)ccc2N1", "assay": "cell-free assay, competition with immobilised ligand", "setting": "1 µM", "quantity": "remaining binding", "result": "97%"}
{"SMILES": "Cc1ccc(Nc2nccc(N(C)c3ccc4c(C)n(C)nc4c3)n2)cc1S(N)(=O)=O", "assay": "enzyme activity, inhibitor", "setting": "0.3 µM", "quantity": "inhibition", "result": "-5%"}
{"SMILES": "O=C(O)[C@@H]1[C@@H](Cn2nnc3ccccc3c2=O)CC[C@H]1C(=O)c1ccc(OCCC2CCOCC2)cc1", "assay": "cell-free assay, competition with immobilised ligand", "setting": "1 µM", "quantity": "remaining binding", "result": "99%"}
{"SMILES": "COc1cc(Cl)c(C(=O)N[C@@H](CN[C@H]2CC[C@@H](N)CC2)Cc2ccc(C#N)cc2)cc1-c1ccc(CN[C@H](C)c2ccc(C)cc2)o1", "assay": "enzyme activity, inhibitor", "setting": "1 µM", "quantity": "remaining activity", "result": "96%"}
{"SMILES": "CCCOc1ccc([C@@H]2[C@@H](C(=O)O)[C@H](c3ccc4c(c3)OCO4)CN2CC(=O)Nc2c(CC)cccc2CC)cc1", "assay": "cell-free assay, competition with immobilised ligand", "setting": "1 µM", "quantity": "remaining binding", "result": "74%"}
{"SMILES": "CC(C)(C)c1nc(-c2cccc(NS(=O)(=O)c3c(F)cccc3F)c2F)c(-c2ccnc(N)n2)s1", "assay": "enzyme activity, inhibitor, radiometric", "setting": "1 µM", "quantity": "remaining activity", "result": "14%"}
{"SMILES": "CN(C)c1ncnc(-c2ccc3nc(Nc4cc(CN5CCN(C(=O)CC(F)(F)F)CC5)ccn4)[nH]c3c2)c1Cl", "assay": "cell-free assay, competition with immobilised ligand", "setting": "1 µM", "quantity": "remaining binding", "result": "90%"}
{"SMILES": "CCN(CC)CCNC(=O)c1c(C)[nH]c(/C=C2\\C(=O)Nc3ccc(F)cc32)c1C", "assay": "cell-free assay", "setting": "0.5 µM", "quantity": "remaining signal", "result": "39.7%"}
{"SMILES": "Cc1sc(C(=O)NC2COC2)cc1-n1cc(NC(=O)Nc2c(F)cccc2Cl)cn1", "assay": "enzyme activity, inhibitor", "setting": "10 µM", "quantity": "remaining activity", "result": "67.3%"}
